Data on 7 compounds can be found in ChEMBL document CHEMBL4477168, “Hydrolyzable Tannins of Tamaricaceous Plants. 7.1 Structures and Cytotoxic Properties of Oligomeric Ellagitannins from Leaves of Tamarix nilotica and Cultured Tissues of Tamarix tetrandra” (J Nat Prod, 2016).

Data set [1] has as its system HSC-2. Description: Cytotoxic activity against human HSC2 cells assessed as reduction in cell viability incubated for 48 hrs by MTT assay. Type of data set: functional. As to conditions: HSC-2, 48 h. The method, boiled down:
(§1)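 OSCC lines HSC-2, HSC-3, HSC-4 grown in DMEM + 10% heat-inactivated FBS, 37 °C, humidified 5% CO2. Seeded 5 × 10^3 cells/well; after 48 h medium swapped for compound-containing medium (20 mM DMSO stock; top 100 μM, 2-fold serial dilution, three replicate wells). Further 48 h, viable cells by MTT; CC50 read from dose−response curve; at least three independent experiments averaged.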

Data set [2] concerns HSC-3. The data set can be described thus: Cytotoxic activity against human HSC3 cells assessed as reduction in cell viability incubated for 48 hrs by MTT assay. Type of data set: functional. As to conditions: HSC-3, 48 h. In a few lines: as §1
For data set [3], the system named is HSC-4. Description: Cytotoxic activity against human HSC4 cells assessed as reduction in cell viability incubated for 48 hrs by MTT assay. The format is functional. As to conditions: HSC-4, 48 h. In a few lines: as §1
In general terms: Tetrazolium dyes change colour on reduction, which living cells bring about.

For data set [4], the system named is HL-60. Description: Cytotoxic activity against human HL60 cells assessed as reduction in cell viability incubated for 48 hrs by trypan blue staining based hemocytometry. To be noted: HL-60, 48 h. Type of data set: functional. In a few lines:
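HL-60 cultured in RPMI1640 + 10% heat-inactivated FBS at 37 °C; plated at 3.0 × 10^4 cells/0.1 mL with various compound concentrations (DMSO stock 20 mM). After 48 h, viable cells counted by trypan blue exclusion on a hemocytometer under light microscope; CC50 from dose−response curve, mean of at least three independent experiments.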

Data set [5] can be described thus: Cytotoxic activity against human HGF cells assessed as reduction in cell viability incubated for 48 hrs by MTT assay. The format is cell-based. In a few lines:
(§2)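 Normal oral cells (gingival fibroblasts, pulp cells, periodontal ligament fibroblasts) from a premolar of a child, used at 8−15 population doublings; DMEM + 10% heat-inactivated FBS, 37 °C, 5% CO2. Seeded 5 × 10^3 cells/well, medium replaced after 48 h with compound (DMSO stock 20 mM; 2-fold dilutions from 100 μM, triplicate wells); 48 h more, MTT viability; CC50 from dose−response curve; mean of ≥3 independent experiments.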

Data set [6] is described as follows: Cytotoxic activity against human HPC cells assessed as reduction in cell viability incubated for 48 hrs by MTT assay. Type of data set: cell-based. The method, boiled down: as §2
A short description of data set [7]: Cytotoxic activity against human HPLF cells assessed as reduction in cell viability incubated for 48 hrs by MTT assay. The format is cell-based. The method, boiled down: as §2

In general, CC50 refers to the concentration at which the toxic effect on the cells reaches its halfway point.

Molecules are shown by their SMILES.

In the case of `O=C(O[C@@H]1O[C@@H]2COC(=O)c3cc(O)c(O)c(O)c3-c3c(cc(O)c(O)c3O)C(=O)O[C@H]2[C@H](OC(=O)c2cc(O)c(O)c(O)c2)[C@H]1O)c1cc(O)c(O)c(O)c1`, the CC50 in data set [1] amounted to 14.1 µM; in data set [2] it was 28 µM; in data set [3], 38 µM; in data set [4] it was 39.9 µM. Also, the CC50 at 48 h in data set [5], in data set [6] and in data set [7] was more than 100 µM each time.

Regarding `O=C(O[C@@H]1O[C@@H]2COC(=O)c3cc(O)c(O)c(O)c3-c3c(cc(O)c(O)c3O)C(=O)O[C@H]2[C@H](OC(=O)c2cc(O)c(O)c(O)c2)[C@H]1OC(=O)c1cc(O)c(O)c(O)c1)c1cc(O)c(O)c(Oc2c(C(=O)O[C@@H]3[C@@H](OC(=O)c4cc(O)c(O)c(O)c4)[C@@H]4OC(=O)c5cc(O)c(O)c(O)c5-c5c(cc(O)c(O)c5O)C(=O)OC[C@H]4O[C@H]3O)cc(O)c(O)c2O)c1`, the CC50 in data set [1] turned out to be 17.7 µM; in data set [2] it was 32.6 µM; in data set [3], 37.9 µM; in data set [4], 19.5 µM. In addition, the CC50 at 48 h in data set [5] was 92 µM; in data set [6] it was 86.6 µM; in data set [7], more than 100 µM.

With `O=C(O[C@@H]1O[C@@H]2COC(=O)c3cc(O)c(O)c(O)c3-c3c(cc(O)c(O)c3O)C(=O)O[C@H]2[C@H](OC(=O)c2cc(O)c(O)c(O)c2)[C@H]1OC(=O)c1cc(O)c(O)c(O)c1)c1cc(O)c(O)c(Oc2c(C(=O)O[C@H]3[C@H](OC(=O)c4cc(O)c(O)c(Oc5c(C(=O)O[C@H]6C(O)O[C@@H]7COC(=O)c8cc(O)c(O)c(O)c8-c8c(cc(O)c(O)c8O)C(=O)O[C@H]7[C@@H]6OC(=O)c6cc(O)c(O)c(O)c6)cc(O)c(O)c5O)c4)O[C@@H]4COC(=O)c5cc(O)c(O)c(O)c5-c5c(cc(O)c(O)c5O)C(=O)O[C@H]4[C@@H]3OC(=O)c3cc(O)c(O)c(O)c3)cc(O)c(O)c2O)c1` (some centres undefined), the CC50 in data set [1] was determined as 23.2 µM; in data set [2], 21.2 µM; in data set [3], 33.9 µM; in data set [4], 6.48 µM. Also, the figures for the CC50 at 48 h in data set [5], in data set [6] and in data set [7] were 88 µM, 86 µM and 88.3 µM, respectively.

For `O=C(O[C@@H]1O[C@@H]2COC(=O)c3cc(O)c(O)c(O)c3-c3c(cc(O)c(O)c3O)C(=O)O[C@H]2[C@H](OC(=O)c2cc(O)c(O)c(O)c2)[C@H]1OC(=O)c1cc(O)c(O)c(O)c1)c1cc(O)c(Oc2c(C(=O)O[C@H]3[C@H](OC(=O)c4cc(O)c(O)c(O)c4)O[C@@H]4COC(=O)c5cc(O)c(O)c(O)c5-c5c(cc(O)c(O)c5O)C(=O)O[C@H]4[C@@H]3OC(=O)c3cc(O)c(O)c(O)c3)cc(O)c(O)c2O)c(O)c1`, the CC50 was 16.3 µM in data set [1], 29.4 µM in data set [2], 27.7 µM in data set [3] and 29.7 µM in data set [4]. Further, the CC50 at 48 h in data set [5] is 95.3 µM; in data set [6], 89 µM; in data set [7], more than 100 µM.

On to `O=C(O[C@@H]1O[C@@H]2COC(=O)c3cc(O)c(O)c(O)c3-c3c(cc(O)c(O)c3O)C(=O)O[C@H]2[C@H](OC(=O)c2cc(O)c(O)c(O)c2)[C@H]1OC(=O)c1cc(O)c(O)c(O)c1Oc1cc(C(=O)O[C@@H]2O[C@@H]3COC(=O)c4cc(O)c(O)c(O)c4-c4c(cc(O)c(O)c4O)C(=O)O[C@H]3[C@H](OC(=O)c3cc(O)c(O)c(O)c3)[C@H]2OC(=O)c2cc(O)c(O)c(O)c2Oc2cc3c(c(O)c2O)Oc2cc(cc(O)c2O)C(=O)O[C@@H]2O[C@@H]4COC(=O)c5cc(O)c(O)c(O)c5-c5c(cc(O)c(O)c5O)C(=O)O[C@H]4[C@H](OC(=O)c4cc(O)c(O)c(O)c4)[C@H]2OC3=O)cc(O)c1O)c1cc(O)c(O)c(O)c1`, for which the CC50 is 18.8 µM in data set [1], 25.5 µM in data set [2], 34.3 µM in data set [3] and 16.4 µM in data set [4]. Also, the figures for the CC50 at 48 h in data set [5], in data set [6] and in data set [7] were 87.7 µM, 85 µM and 98.6 µM, respectively.

As for `O=C(O[C@H]1[C@@H]2OC(=O)c3cc(O)c(O)c(O)c3-c3c(cc(O)c(O)c3O)C(=O)OC[C@H]2OC(O)[C@@H]1O)c1cc(O)c(O)c(O)c1` (some centres undefined), the CC50 in data set [1] came to 5.82 µM; in data set [2], 23.3 µM; in data set [3] it was 34.4 µM; in data set [4], 30.5 µM. Moreover, the CC50 at 48 h in data set [5], in data set [6] and in data set [7] was more than 100 µM throughout.

Turning to `O=C(O[C@H]1[C@@H]2OC(=O)c3cc(O)c(O)c(O)c3-c3c(cc(O)c(O)c3O)C(=O)OC[C@H]2OC(O)[C@@H]1OC(=O)c1cc(O)c(O)c(O)c1)c1cc(O)c(O)c(O)c1` (some centres undefined), the half-maximal cytotoxic concentration (CC50) in data set [1] is 14.6 µM; in data set [2], 19.5 µM; in data set [3] it was 45.7 µM; in data set [4], 46.7 µM. Besides, the figures for the CC50 at 48 h in data set [5], in data set [6] and in data set [7] were more than 100 µM, 64 µM and more than 100 µM, respectively.
